Measurements as given in PMC8577376 (Journal of Medicinal Chemistry, 2021).

Tests used:
[1] = biological target: Mouse CatL (mCatL) (Mus musculus, UniProt P06797); experiment: kinact/KI^app determination, mouse CatL; type: biochemical; conditions: for kinact/KI: read-out: kinact/KI^app
Method in brief: (§1)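 Test compound 555.56–0.01 nM, quadruplicate wells. Product formation rates taken at 6 min intervals over 1 h, normalised to DMSO controls. kobs from inactivation curves; kinact and KIapp by nonlinear regression of kobs = kinact[I]/(KIapp+[I]); ratio then calculated.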

[2] = biological target: VeroE6 lysates (CatL activity) (Chlorocebus aethiops, UniProt Q9GKL8); experiment: Protease activity in VeroE6 cell lysates using Z-Phe-Arg-AMC; type: biochemical, monkey; conditions: for inactivation of CatL in VeroE6 lysates: 10 μM; for inhibition of Z-Phe-Arg-AMC cleaving activity in VeroE6 lysates: 20 μM
Sequence of VeroE6 lysates (CatL activity) (Q9GKL8 114-333): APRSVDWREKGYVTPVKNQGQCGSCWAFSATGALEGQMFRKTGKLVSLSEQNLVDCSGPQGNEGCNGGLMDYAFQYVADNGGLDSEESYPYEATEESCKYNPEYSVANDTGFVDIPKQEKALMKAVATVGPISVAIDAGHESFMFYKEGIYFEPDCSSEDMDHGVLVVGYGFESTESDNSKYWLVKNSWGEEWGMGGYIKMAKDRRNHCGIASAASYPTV

[3] = biological target: T1, human CatL (Homo sapiens, UniProt P07711); experiment: Single-concentration protease screen against human CatL; type: biochemical; conditions: for follow-up screen against CatL: 13 nM
T1 sequence (P07711 114-333): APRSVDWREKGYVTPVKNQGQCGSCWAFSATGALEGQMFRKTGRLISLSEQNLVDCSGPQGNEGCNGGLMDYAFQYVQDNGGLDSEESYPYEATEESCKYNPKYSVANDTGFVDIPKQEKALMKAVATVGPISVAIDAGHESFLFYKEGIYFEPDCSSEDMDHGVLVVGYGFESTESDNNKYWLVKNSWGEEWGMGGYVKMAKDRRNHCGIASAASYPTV

[4] = biological target: T1, human CatL; experiment: kinact/KI^app determination, recombinant human CatL; type: biochemical; conditions: for kinact/KI: read-out: kinact/KI^app; for selectivity for CatL over CatB (kinact/KI^app): human CatL vs human CatB
Method in brief: as §1

[5] = biological target: Human CatB (Homo sapiens, UniProt P07858); experiment: kinact/KI^app determination, recombinant human CatB; type: biochemical; conditions: for kinact/KI: read-out: kinact/KI^app
Method in brief: as §1

[6] = test system: A549 lysates (CatL/CatB activity); experiment: Protease activity in A549 cell lysates using Z-Phe-Arg-AMC; type: biochemical, human; conditions: for inactivation of CatL in A549 lysates: 10 μM; for inhibition of Z-Phe-Arg-AMC cleaving activity in A549 cell extracts: 20 μM
Method in brief: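 A549 cells lysed by sonication in 50 mM MES pH 6.0 with 100 μM AEBSF, 1 μM pepstatin A, 1 mM EDTA and 1 mM DTT; protein measured by BCA. Equal volume of 50 μM Z-Phe-Arg-AMC then added; activity normalised to 0.2% DMSO wells.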

[7] = test system: SARS-CoV-2; experiment: SARS-CoV-2-induced CPE in A549/ACE2 cells, inverted microscope; type: cell-based; conditions: 96 h
[8] = test system: SARS-CoV-2; type: cell-based
[9] = test system: SARS-CoV-2; type: cell-based; conditions: 24 h
[10] = biological target: SARS-CoV-2 PLpro (Severe acute respiratory syndrome coronavirus 2, UniProt P0DTD1); experiment: Single-concentration protease screen against SARS-CoV-2 PLpro; type: biochemical; conditions: 10 μM
[11] = biological target: Recombinant human furin (Homo sapiens, UniProt P09958); type: biochemical; conditions: up to 50 μM (final concentration)
Sequence of Recombinant human furin (P09958 108-794): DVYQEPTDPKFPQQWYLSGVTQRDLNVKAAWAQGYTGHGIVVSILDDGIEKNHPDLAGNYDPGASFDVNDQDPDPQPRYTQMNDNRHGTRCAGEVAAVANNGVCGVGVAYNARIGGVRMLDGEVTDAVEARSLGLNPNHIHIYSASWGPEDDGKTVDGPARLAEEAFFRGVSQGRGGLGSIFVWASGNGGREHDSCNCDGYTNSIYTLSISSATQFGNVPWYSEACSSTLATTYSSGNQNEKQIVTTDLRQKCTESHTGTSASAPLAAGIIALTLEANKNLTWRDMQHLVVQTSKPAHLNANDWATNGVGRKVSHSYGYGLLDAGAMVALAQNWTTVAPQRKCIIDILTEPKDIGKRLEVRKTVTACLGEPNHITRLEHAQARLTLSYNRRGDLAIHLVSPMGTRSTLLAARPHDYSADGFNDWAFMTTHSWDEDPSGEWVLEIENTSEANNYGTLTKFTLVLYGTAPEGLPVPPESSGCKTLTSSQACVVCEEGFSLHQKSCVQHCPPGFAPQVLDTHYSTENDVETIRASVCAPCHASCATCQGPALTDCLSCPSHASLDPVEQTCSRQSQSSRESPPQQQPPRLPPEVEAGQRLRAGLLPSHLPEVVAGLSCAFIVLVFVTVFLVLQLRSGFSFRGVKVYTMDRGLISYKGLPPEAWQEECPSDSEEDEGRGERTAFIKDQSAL

[12] = biological target: Recombinant human TMPRSS2 (Homo sapiens, UniProt O15393); experiment: TMPRSS2 protease activity assay; type: biochemical; conditions: up to 50 μM (final concentration)
Sequence of Recombinant human TMPRSS2 (O15393 whole entry): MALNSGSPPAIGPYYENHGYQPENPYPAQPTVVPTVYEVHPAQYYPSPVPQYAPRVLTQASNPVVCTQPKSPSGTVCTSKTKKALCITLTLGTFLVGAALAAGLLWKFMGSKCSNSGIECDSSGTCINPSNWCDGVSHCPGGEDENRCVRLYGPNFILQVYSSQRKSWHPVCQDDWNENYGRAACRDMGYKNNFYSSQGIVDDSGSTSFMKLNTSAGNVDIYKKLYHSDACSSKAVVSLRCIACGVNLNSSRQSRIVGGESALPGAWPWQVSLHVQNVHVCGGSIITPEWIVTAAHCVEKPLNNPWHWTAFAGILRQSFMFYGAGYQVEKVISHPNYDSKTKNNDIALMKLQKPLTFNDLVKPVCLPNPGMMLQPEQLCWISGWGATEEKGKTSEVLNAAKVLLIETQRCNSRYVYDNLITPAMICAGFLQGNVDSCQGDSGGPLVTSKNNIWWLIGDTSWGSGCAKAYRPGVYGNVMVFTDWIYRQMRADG

[13] = biological target: SARS-CoV-2 Mpro (Severe acute respiratory syndrome coronavirus 2, UniProt P0DTD1); experiment: Single-concentration protease screen against SARS-CoV-2 Mpro; type: biochemical; conditions: 10 μM
[14] = test system: SARS-CoV-2; type: cell-based; conditions: MRC-5/ACE2/TMPRSS2 cells
[15] = test system: SARS-CoV-2; experiment: microbe, parasite or virus in culture; type: cell-based

Sequence of Mouse CatL (mCatL) (P06797 114-334): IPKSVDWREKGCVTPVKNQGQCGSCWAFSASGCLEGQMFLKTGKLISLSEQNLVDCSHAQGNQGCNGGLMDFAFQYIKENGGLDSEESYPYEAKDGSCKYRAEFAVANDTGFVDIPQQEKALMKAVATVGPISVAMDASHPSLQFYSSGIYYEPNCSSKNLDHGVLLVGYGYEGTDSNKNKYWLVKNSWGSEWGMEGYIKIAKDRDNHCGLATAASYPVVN

SMILES | kinact [1] [s⁻¹] | kinact/KI [1] [M⁻¹ s⁻¹] | follow-up screen against CatL [3] | kinact [4] [s⁻¹] | kinact/KI [4] [M⁻¹ s⁻¹] | kinact [5] [s⁻¹] | kinact/KI [5] [M⁻¹ s⁻¹] | lowest concentration completely preventing virus-induced CPE [7] [nM] | further results
COC1=CC(=O)N(C(=O)/C=C/[C@H](C)NC(=O)[C@H](CC(C)C)NC(=O)[C@H](CC(C)C)NC(=O)C2CCN(C)CC2)[C@H]1Cc1c[nH]c2ccccc12 [compound 20] | 0.00319 | 806000 | most potent inhibitors | 0.00834 | 290000 | 0.017 | 19900 | – | inactivation of CatL in VeroE6 lysates [2]: complete inactivation; inactivation of CatL in A549 lysates [6]: complete inactivation
COC1=CC(=O)N(C(=O)/C=C/[C@H](CCc2ccccc2)NC(=O)[C@H](CC(C)C)NC(=O)[C@H](CC(C)C)NC(=O)[C@H](C(C)C)N(C)C)[C@H]1Cc1c[nH]c2ccccc12 [compound 23] | 0.0096 | 2.31e+06 | most potent inhibitors | 0.00985 | 835000 | 0.00189 | 7940 | 310 | fold more potent than parent natural product 1, based on kinact/KI^app ([4]; human CatL): 1.4 fold
CCCNC(=O)[C@H]1O[C@@H]1C(=O)N[C@H](C(=O)N1CCC[C@H]1C(=O)O)[C@@H](C)CC [CA-074, reference compound] | – | – | – | – | – | – | – | – | inhibition of Z-Phe-Arg-AMC cleaving activity in VeroE6 lysates [2]: no inhibitory activity; inhibition of Z-Phe-Arg-AMC cleaving activity in A549 cell extracts [6]: most of the activity was also sensitive
CC[C@H](C)[C@@H](C(=O)O[C@@H](CC(C)C)C(=O)N[C@@H](CC(C)C)C(=O)N[C@@H](C)/C=C/C(=O)N1C(=O)C=C(OC)[C@@H]1C)N(C)C [compound 1, gallinamide A] | 0.00569 | 1.07e+06 | most potent inhibitors | 0.00475 | 598000 | 0.000627 | 5350 | 625 | inhibitory effect on infection by time of addition [8]: maximum when 1 was added prior to or at the time of entry; antiviral activity in HEK293-ACE2-TMPRSS2 cells [9]: substantially reduced; inhibition of Z-Phe-Arg-AMC cleaving activity in VeroE6 lysates [2]: completely inhibited; CatL activity after incubation with compound ([3]; 10 μM): completely inhibited; selectivity for CatL over CatB (kinact/KI^app) [4]: 112 fold; inhibition of PLpro [10]: no inhibition; inhibition of furin activity [11]: did not inhibit; inhibition of Z-Phe-Arg-AMC cleaving activity in A549 cell extracts [6]: inhibited; inhibition of TMPRSS2 activity [12]: did not inhibit; inhibition of Mpro [13]: no inhibition; concentration completely neutralizing SARS-CoV-2 entry [14]: 32 nM
CS(=O)(=O)O.CS(=O)(=O)O.N=C(N)Nc1ccc(C(=O)Oc2ccc3cc(C(=N)N)ccc3c2)cc1 [nafamostat mesylate, reference compound] | – | – | – | – | – | – | – | – | antiviral activity in HEK293-ACE2-TMPRSS2 cells [9]: potent antiviral activity; antiviral activity on VeroE6 cells [15]: not effective; antiviral activity on VeroE6 cells ([15]; listed as Nafamostat mesylate): did not exhibit notable antiviral activity; concentration of neutralization of infection [14]: 4 µM
COC1=CC(=O)N(C(=O)/C=C/[C@H](C)NC(=O)[C@H](CCc2ccccc2)NC(=O)[C@H](CC2CCCCC2)NC(=O)[C@H](C(C)C)N(C)C)[C@H]1Cc1c[nH]c2ccccc12 [compound 19] | 0.00224 | 136000 | most potent inhibitors | 0.00587 | 189000 | 0.00335 | 9650 | 310 | concentration completely neutralizing SARS-CoV-2 entry [14]: 32 nM
COC1=CC(=O)N(C(=O)/C=C/[C@H](C)NC(=O)[C@H](CC(C)C)NC(=O)[C@H](CC2CCCCC2)NC(=O)C2CCN(C)CC2)[C@H]1Cc1c[nH]c2ccccc12 [compound 17] | 0.00856 | 292000 | most potent inhibitors | 0.00347 | 193000 | 0.0209 | 24300 | – | inactivation of CatL in VeroE6 lysates [2]: complete inactivation; EC50 ([15]; Severe acute respiratory syndrome coronavirus 2, Vero C1008, 72 h, read-out: EC50 SARS-CoV-2, VeroE6 cells, 72 h, mean ± SD of 3–4 independent biological replicates): > 5 µM; selectivity for CatL over CatB (kinact/KI^app) [4]: 8 fold; inactivation of CatL in A549 lysates [6]: complete inactivation
CC[C@H](C)[C@@H](C(=O)O[C@@H](CC(C)C)C(=O)N[C@@H](CC(C)C)C(=O)N[C@@H](C)/C=C/C(=O)N1C(=O)C=C(OC)[C@@H]1CC(C)C)N(C)C [compound 3] | – | – | most potent inhibitors | – | – | – | – | – | –
